According to ChEMBL document CHEMBL4316601, “Esterase-Sensitive and pH-Controlled Carbon Monoxide Prodrugs for Treating Systemic Inflammation” (J Med Chem, 2019):
Calls of active or inactive are those of the source. The calls are words filed in the database; no cut-off is given here.

How the values were obtained:
Liver carboxylesterase [1] = target: T1, Liver carboxylesterase (Sus scrofa, UniProt Q29550); test: Drug metabolism in PBS buffer assessed as porcine liver esterase-mediated (1S,4S)-1,4-Dimethyl-7-oxo-5,6-diphenyl-3-(phenylsulfonyl)bicyclo[2.2.1]hept-5-ene-2-carbaldehyde formation at pH 7 at 20 uM after 36 hrs by HPLC analysis; conditions: pig, pH 7, 36 h
T1 sequence (Q29550 whole entry): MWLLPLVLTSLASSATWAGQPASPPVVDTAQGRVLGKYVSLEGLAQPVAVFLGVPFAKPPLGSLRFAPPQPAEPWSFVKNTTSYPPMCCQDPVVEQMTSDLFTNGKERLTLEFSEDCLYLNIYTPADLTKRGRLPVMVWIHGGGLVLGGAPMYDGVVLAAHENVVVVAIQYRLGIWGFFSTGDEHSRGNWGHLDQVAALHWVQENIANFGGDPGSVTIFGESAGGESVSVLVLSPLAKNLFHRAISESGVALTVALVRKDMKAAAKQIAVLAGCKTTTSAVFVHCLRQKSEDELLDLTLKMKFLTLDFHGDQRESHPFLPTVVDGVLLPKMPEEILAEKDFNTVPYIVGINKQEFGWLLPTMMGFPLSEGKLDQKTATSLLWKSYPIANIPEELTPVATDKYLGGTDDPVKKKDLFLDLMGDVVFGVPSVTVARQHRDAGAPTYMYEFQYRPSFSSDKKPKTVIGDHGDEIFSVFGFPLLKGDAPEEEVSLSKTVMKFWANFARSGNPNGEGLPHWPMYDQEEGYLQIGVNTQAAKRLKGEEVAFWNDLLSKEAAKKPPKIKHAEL

Liver carboxylesterase [2] = target: T1, Liver carboxylesterase; test: Drug metabolism in PBS buffer assessed as porcine liver esterase-mediated 3',6'-dimethyl-[1,1':2',1''-terphenyl]-4'-carbaldehyde formation at pH 7 at 20 uM after 36 hrs by HPLC analysis; conditions: pig, pH 7, 36 h
Outline: (§1)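 Prodrug at a starting concentration of 20 was incubated with porcine liver esterase (3 U/mL) in PBS containing 5% DMSO at 37 °C. CO release was followed by HPLC as formation of the beta-elimination product.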

Liver carboxylesterase [3] = target: T1, Liver carboxylesterase; test: Drug metabolism in PBS buffer assessed as porcine liver esterase-mediated carbon monoxide release at pH 7 at 20 uM after 36 hrs by HPLC analysis; format: ADME; conditions: pig, isolated protein, pH 7, 36 h; outline: as §1
[4] = Drug metabolism in PBS buffer assessed as half life for carbon monoxide release at pH 7 by HPLC analysis
[5] = Drug metabolism in pH 7.4 PBS assessed as CO bounded myoglobin formation by measuring maximal absorption peak of deoxy-Mb incubated for 2 hrs by UV-vis absorption spectroscopy based myoglobin-CO assay
[6] = Drug metabolism in pH 7.4 PBS assessed as 3',6'-dimethyl-[1,1':2',1''-terphenyl]-4'-carbaldehyde fromation by HPLC
Liver carboxylesterase [7] = target: T1, Liver carboxylesterase; test: Drug metabolism in PBS buffer assessed as porcine liver esterase-mediated (1S,4S)-1,4-Dimethyl-7-oxo-5,6-diphenyl-3-(phenylsulfonyl)bicyclo[2.2.1]hept-5-ene-2-carbaldehyde formation at pH 7 at 20 uM incubated for 48 hrs by HPLC analysis; format: ADME; conditions: pig, isolated protein, pH 7, 48 h
RAW264.7 [8] = test: Cytotoxicity against mouse RAW264.7 cells assessed as reduction in cell viability at 200 uM by WST8 assay; format: cell-based; conditions: raw264.7, 200 µM
RAW264.7 [9] = test: Antiinflammatory activity in mouse RAW264.7 cells assessed as reduction in LPS-induced TNFalpha secretion at 12.5 to 100 uM preincubated for 4 hrs followed by LPS addition and measured after 1 hr by ELISA; format: functional, cell-based
Mus musculus [10] = test: Hepato-protective activity in LPS-stimulated C57BL/6 mouse assessed as reduction in LPS-induced liver injury at 10 mg/kg, ip pretreated for 30 mins followed by LPS addition and measured after 6 hrs by hematoxylin and eosin staining based assay; format: functional, organism-based
Mus musculus [11] = test: Antiinflammatory activity in LPS-stimulated C57BL/6 mouse assessed as inhibition of LPS-induced serum TNFalpha levels at 10 mg/kg, ip pretreated for 30 mins followed by LPS addition and measured after 6 hrs by ELISA; format: functional, organism-based
Mus musculus [12] = test: Hepatoprotective activity in LPS-stimulated C57BL/6 mouse assessed as reduction in LPS-induced AST levels at 10 mg/kg, ip pretreated for 30 mins followed by LPS addition and measured after 6 hrs; format: functional, organism-based
Mus musculus [13] = test: Hepatoprotective activity in LPS-stimulated C57BL/6 mouse assessed as reduction in LPS-induced ALT levels at 10 mg/kg, ip pretreated for 30 mins followed by LPS addition and measured after 6 hrs; format: functional, organism-based
[14] = Drug metabolism in mouse serum assessed as esterase-mediated (1S,4S)-1,4-Dimethyl-7-oxo-5,6-diphenyl-3-(phenylsulfonyl)bicyclo[2.2.1]hept-5-ene-2-carbaldehyde metabolite formation by measuring half life by HPLC analysis; format: ADME, cell-free
Outline: (§2)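 The prodrug was incubated in mouse, rat, rabbit or human serum. HPLC followed esterase-mediated hydrolysis to the bicyclic intermediate, giving a half-life, and the subsequent beta-elimination was followed for up to 20 h.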

[15] = Drug metabolism in rat serum assessed as esterase-mediated (1S,4S)-1,4-Dimethyl-7-oxo-5,6-diphenyl-3-(phenylsulfonyl)bicyclo[2.2.1]hept-5-ene-2-carbaldehyde metabolite formation by measuring half life by HPLC analysis; format: ADME, cell-free; outline: as §2
[16] = Drug metabolism in rabbit serum assessed as esterase-mediated (1S,4S)-1,4-Dimethyl-7-oxo-5,6-diphenyl-3-(phenylsulfonyl)bicyclo[2.2.1]hept-5-ene-2-carbaldehyde metabolite formation by measuring half life by HPLC analysis; format: ADME, cell-free, Oryctolagus cuniculus; outline: as §2
[17] = Drug metabolism in human serum assessed as esterase-mediated (1S,4S)-1,4-Dimethyl-7-oxo-5,6-diphenyl-3-(phenylsulfonyl)bicyclo[2.2.1]hept-5-ene-2-carbaldehyde metabolite formation by measuring half life by HPLC analysis; format: ADME, cell-free; outline: as §2
[18] = Drug metabolism in mouse RAW264.7 cells assessed as carbon monoxide release at 50 uM after 5 hrs by COP1-based fluorescence assay; format: ADME, cell-based; conditions: raw264.7, 5 h
RAW264.7 [19] = test: Antiinflammatory activity in mouse RAW264.7 cells assessed as reduction in LPS-induced TNFalpha secretion preincubated for 4 hrs followed by LPS addition and measured after 1 hr by ELISA; format: functional, cell-based
Mus musculus [20] = test: Antiinflammatory activity in LPS-stimulated ip dosed C57BL/6 mouse assessed as inhibition of LPS-induced serum TNFalpha levels pretreated for 30 mins followed by LPS addition and measured after 6 hrs by ELISA; format: functional, organism-based
Mus musculus [21] = test: Hepatoprotective activity in LPS-stimulated ip dosed C57BL/6 mouse assessed as reduction in LPS-induced AST levels pretreated for 30 mins followed by LPS addition and measured after 6 hrs; format: functional, organism-based
Mus musculus [22] = test: Hepatoprotective activity in LPS-stimulated ip dosed C57BL/6 mouse assessed as reduction in LPS-induced ALT levels pretreated for 30 mins followed by LPS addition and measured after 6 hrs; format: functional, organism-based
Liver carboxylesterase [23] = target: T1, Liver carboxylesterase; test: Drug metabolism in PBS buffer assessed as porcine liver esterase-mediated carbon monoxide release at pH 7 at 20 uM incubated for 48 hrs by HPLC analysis; format: ADME; conditions: pig, isolated protein, pH 7, 48 h; outline: as §1
[24] = Drug metabolism in PBS buffer assessed as (1S,4S)-1,4-Dimethyl-7-oxo-5,6-diphenyl-3-(phenylsulfonyl)bicyclo[2.2.1]hept-5-ene-2-carbaldehyde formation at pH 7 at 20 uM in absence of porcine liver esterase after 6 hrs by HPLC analysis
Outline: (§3)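 The prodrug was incubated without porcine liver esterase for up to 6 h, in either PBS (pH 7) or simulated gastric fluid (pH ~1). HPLC monitored hydrolysis to the acetal-cleaved bicyclic intermediate.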

[25] = Drug metabolism in pH 1 SGF assessed as (1S,4S)-1,4-Dimethyl-7-oxo-5,6-diphenyl-3-(phenylsulfonyl)bicyclo[2.2.1]hept-5-ene-2-carbaldehyde formation at 20 uM in absence of porcine liver esterase after 6 hrs by HPLC analysis; outline: as §3
Liver carboxylesterase [26] = target: T1, Liver carboxylesterase; test: Drug metabolism in pH 1 SGF assessed as porcine liver esterase-mediated (1S,4S)-1,4-Dimethyl-7-oxo-5,6-diphenyl-3-(phenylsulfonyl)bicyclo[2.2.1]hept-5-ene-2-carbaldehyde formation at 20 uM after 2 mins by HPLC analysis; format: ADME; conditions: pig, isolated protein, pH 1, 2 min
Outline: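 The prodrug was incubated in simulated gastric fluid (pH ~1) containing porcine liver esterase at 37 °C. HPLC tracked formation of the hydrolysed bicyclic intermediate and of the beta-elimination product for up to 7 h.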

RAW264.7 [27] = test: Cytotoxicity against mouse RAW264.7 cells assessed as reduction in cell viability at 50 uM uM incubated for 5 hrs by WST8 assay; format: cell-based; conditions: raw264.7, 5 h

In the case of CC(C)(C)C(=O)OC(OC(=O)C(C)(C)C)[C@@H]1[C@H](S(=O)(=O)c2ccccc2)[C@]2(C)C(=O)[C@]1(C)C(c1ccccc1)=C2c1ccccc1, the Drug metabolism (Liver carboxylesterase [1]) is reported as “Metabolite_Notdetected”, the Drug metabolism (Liver carboxylesterase [2]) is reported as “Metabolite_Notdetected” and the Drug metabolism (Liver carboxylesterase [3]) is reported as “Metabolite_Notdetected”.

For C[C@@]12C(=O)[C@](C)(C(c3ccccc3)=C1c1ccccc1)[C@@H](S(=O)(=O)c1ccccc1)[C@H]2C=O, the T1/2 [4] was 30 min, the Drug metabolism [5] was “Metabolite detected” and the Drug metabolism [6] was “Metabolite detected”.

For CCCC(=O)OC(OC(=O)CCC)[C@@H]1[C@H](S(=O)(=O)c2ccccc2)[C@]2(C)C(=O)[C@]1(C)C(c1ccccc1)=C2c1ccccc1, the Drug metabolism (Liver carboxylesterase [7]) was “Metabolite_Detected”.

In the case of Cc1cc(C=O)c(C)c(-c2ccccc2)c1-c1ccccc1, the Activity (RAW264.7 [8]) is reported as “Non-Toxic”, the inhibition (RAW264.7 [9]) is reported as “inactive” and the Activity (Mus musculus [10]) is reported as “inactive”. The Activity (Mus musculus [11]) was “inactive”, the Activity (Mus musculus [12]) was “inactive” and the Activity (Mus musculus [13]) was “inactive”.

In the case of CC(=O)OC(OC(C)=O)[C@@H]1[C@H](S(=O)(=O)c2ccccc2)[C@]2(C)C(=O)[C@]1(C)C(c1ccccc1)=C2c1ccccc1, the Drug metabolism (Liver carboxylesterase [7]) is reported as “Metabolite_Detected”, the t1/2 [14] is reported as 3 min and the t1/2 [15] is reported as 10 min. For the same molecule, the t1/2 [16] was 30 min, the t1/2 [17] was 840 min and the Drug metabolism [18] was “Metabolite_Detected”. For the same molecule, the inhibition (RAW264.7 [19]) was “Dose-dependent effect”, the Activity (Mus musculus [20]) was “Dose-dependent effect” and the Activity (Mus musculus [21]) was “Dose-dependent effect”. The Activity (Mus musculus [22]) was “Dose-dependent effect”, the Activity (Mus musculus [10]) was “Active” and the t1/2 (Liver carboxylesterase [23]) was 30 to 480 min. The Drug metabolism [24] was “Metabolite not detected”, the Drug metabolism [25] was “Metabolite not detected” and the Drug metabolism (Liver carboxylesterase [26]) was “Metabolite_Detected”. The Activity (RAW264.7 [27]) was “Non-Toxic”.

For C[C@@]12C(=O)[C@](C)(C(c3ccccc3)=C1c1ccccc1)[C@@H](S(=O)(=O)c1ccccc1)[C@H]2C(OC(=O)C1CC1)OC(=O)C1CC1, the Drug metabolism (Liver carboxylesterase [7]) was “Metabolite_Detected”.
